# Data published in ChEMBL document CHEMBL2424600, “Synthetic polyamines activating autophagy: effects on cancer cell death” (Eur J Med Chem, 2013).
# The source made the active and inactive calls. The calls are words filed in the database; no cut-off is given here.
# Columns and labels:
# HeLa [1] = assay: Cytotoxicity against human HeLa cells assessed as cell survival after 48 hrs by trypan blue exclusion assay; format: functional, cell-based
# How it was run: (§1)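 Cells exposed 48 h to increasing concentrations in DMSO (0.1% of medium) at 37 °C, 5% CO2. Trypan blue exclusion counts, at least 10 fields per sample, survival as % of viable control cells. IC50 interpolated from dose–response curve; means ± S.E.M. of three to four replicates.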
# U2OS [2] = assay: Cytotoxicity against human U2OS cells assessed as cell survival after 24 hrs by trypan blue exclusion assay; format: functional, cell-based
# How it was run: (§2)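 Cells exposed 24 h to increasing concentrations (DMSO vehicle, 0.1% of medium; controls got DMSO) at 37 °C, 5% CO2. Viability by trypan blue exclusion, triplicate samples, at least 10 fields counted each; survival as % of viable cells vs control. IC50 read from dose–response curve as concentration giving 50% survival.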
# U2OS [3] = assay: Cytotoxicity against human U2OS cells assessed as cell survival after 48 hrs by trypan blue exclusion assay; format: functional, cell-based; how it was run: as §1
# SAOS-2 [4] = assay: Cytotoxicity against human p53-deficient Saos2 cells assessed as cell survival after 24 hrs by trypan blue exclusion assay; format: functional, cell-based; settings: SAOS-2, 24 h; how it was run: as §2
# HeLa [5] = assay: Induction of apoptosis in human HeLa cells assessed as chromatin condensation at 2 uM after 24 hrs by DAPI staining assay; format: functional, cell-based
# How it was run: (§3)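 HeLa treated 24 h with 2 µM, then stained with DAPI and scored for chromatin condensation and nuclear fragmentation/condensation.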
# HeLa [6] = assay: Cytotoxicity against human HeLa cells assessed as decrease in cell survival at 2 uM after 24 hrs at pH 6.4 by trypan blue exclusion assay; format: functional, cell-based
# How it was run: (§4)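 HeLa given 2 µM for 24 h with uptake-modifying conditions: 0.5 mM spermine plus 1 mM aminoguanidine (inhibits serum amine oxidases); 0.1 mM DFMO with 48 h pretreatment; or medium adjusted to pH 6.4 with HCl instead of 7.2. Survival by trypan blue exclusion vs control; triplicate means ± S.E.M.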
# HeLa [7] = assay: Cytotoxicity against human HeLa cells assessed as decrease in cell survival at 2 uM after 24 hrs by trypan blue exclusion assay in presence of necrostatin-1; format: functional, cell-based
# How it was run: (§5)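 HeLa pretreated 2 h with Z-VADfmk (50 µM) or necrostatin-1 (20 µM), then exposed to compound for 24 h. Viability by trypan blue exclusion, survival as % of viable control cells; means ± S.E.M. of three determinations.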
# HeLa [8] = assay: Cytotoxicity against human HeLa cells transfected with Atg5 siRNA assessed as decrease in cell survival at 2 uM after 24 hrs by trypan blue exclusion assay; format: functional, cell-based
# How it was run: (§6)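 HeLa at 50% confluence transfected 24 h with 100 nM (final) Atg5 or control siRNA, then after a further 24 h incubated 24 h ± 2 µM compound. Cell death by trypan blue; acidic vesicle accumulation by acridine orange staining. Atg5 knockdown checked by blot. Triplicate means ± S.E.M.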
# HeLa [9] = assay: Induction of autophagy in human HeLa cells assessed as appearance of vacuoles in cytoplasm containing organic materials at 2 uM after 24 hrs by transmission electron microscopic analysis; format: functional, cell-based
# How it was run: (§7)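 HeLa seeded on glass slides at 1.3 × 10^6 cells/well for 24 h, treated 24 h with 2 µM, fixed in 2.5% glutaraldehyde in 0.1 M phosphate buffer 2 h at 4 °C, post-fixed in 1% OsO4 1 h at 4 °C, examined by transmission electron microscopy for cytoplasmic vacuoles.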
# HeLa [10] = assay: Induction of autophagy in human HeLa cells assessed as appearance of acidic vesicular organelles at 2 uM after 3 hrs by acridine orange staining-based immunofluorescence microscopic analysis; format: functional, cell-based
# How it was run: (§8)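 HeLa treated 3 h with DMSO or 2 µM, with or without 2 h pretreatment with 5 mM NAC; stained with acridine orange and imaged by fluorescence microscopy for cells with orange–red acidic vesicular organelles. Two independent experiments.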
# HL-60 [11] = assay: Cytotoxicity against human HL60 cells assessed as cell survival after 48 hrs by trypan blue exclusion assay; format: functional, cell-based; settings: HL-60, 48 h; how it was run: as §1
# HeLa [12] = assay: Induction of apoptosis in human HeLa cells assessed as increase in caspase 3/7 activity at 2 uM after 24 hrs by DEVD-based fluorometric analysis; format: functional, cell-based
# How it was run: (§9)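 HeLa treated 24 h with 25 µM DENSPM (positive control) or the indicated concentrations of compound; DEVDase (caspase 3/7) activity measured. Means ± S.E.M. of three replicates vs control.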
# HeLa [13] = assay: Cytotoxicity against human HeLa cells assessed as decrease in cell survival up to 3 mM after 24 hrs by trypan blue exclusion assay in presence of N-acetylcysteine; format: functional, cell-based
# How it was run: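 HeLa exposed 24 h to the indicated concentrations with or without 5 mM N-acetylcysteine. Survival by trypan blue exclusion relative to control; triplicate means ± S.E.M.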
# HeLa [14] = assay: Induction of apoptosis in human HeLa cells assessed as nuclear condensation at 2 uM after 24 hrs by DAPI staining assay; format: functional, cell-based; how it was run: as §3
# HeLa [15] = assay: Induction of intracellular peroxide formation in human HeLa cells at 2 uM after 3 hrs by DCFDA staining-based flow cytometric analysis; format: functional, cell-based
# How it was run: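 HeLa treated 3 h with 2 µM, then loaded with 5 µM DCFDA for 30 min at 37 °C. DCF fluorescence measured by flow cytometry with logarithmic amplification; mean fluorescence channel vs DMSO control.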
# LoVo [16] = assay: Cytotoxicity against human LoVo cells assessed as cell survival after 48 hrs by trypan blue exclusion assay; format: functional, cell-based; how it was run: as §1
# [17] = Cytotoxicity against human C-28/I2 cells assessed as cell survival after 24 hrs by trypan blue exclusion assay; format: cell-based; settings: C28/I2, 24 h; how it was run: as §2
# HeLa [18] = assay: Induction of autophagy in human HeLa cells assessed as conversion of LC3-1 protein to LC3-2 protein at 2 uM after 3 hrs by Western blot analysis in presence of N-acetylcysteine; format: functional, cell-based
# How it was run: (§10)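 HeLa treated 3 h with 2 µM in presence or absence of 5 mM NAC; 50 µg protein analysed by Western blot with monoclonal antibody recognising LC3-I (18 kDa) and LC3-II (16 kDa).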
# HT-29 [19] = assay: Cytotoxicity against human HT-29 cells assessed as cell survival after 48 hrs by trypan blue exclusion assay; format: functional, cell-based; settings: HT-29, 48 h; how it was run: as §1
# SAOS-2 [20] = assay: Cytotoxicity against human p53-deficient Saos2 cells assessed as cell survival after 48 hrs by trypan blue exclusion assay; format: functional, cell-based; settings: SAOS-2, 48 h; how it was run: as §1
# HeLa [21] = assay: Induction of autophagy in human HeLa cells assessed as conversion of LC3-1 protein to LC3-2 protein at 2 uM after 3 hrs by Western blot analysis in presence of bafilomycin A; format: functional, cell-based
# HeLa [22] = assay: Cytotoxicity against human HeLa cells assessed as decrease in cell survival at 2 uM after 24 hrs by trypan blue exclusion assay in presence of spermine; format: functional, cell-based; how it was run: as §4
# HeLa [23] = assay: Cytotoxicity against human HeLa cells assessed as cell survival after 24 hrs by trypan blue exclusion assay; format: functional, cell-based; how it was run: as §2
# HeLa [24] = assay: Induction of apoptosis in human HeLa cells assessed as nuclear fragmentation at 2 uM after 24 hrs by DAPI staining assay; format: functional, cell-based; how it was run: as §3
# HeLa [25] = assay: Cytotoxicity against human HeLa cells assessed as decrease in cell survival at 2 uM after 24 hrs by trypan blue exclusion assay relative to control; format: functional; settings: read-out: Survival
# How it was run: (§11)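 HeLa cells grown in EMEM with 10% FBS, 1% glutamine, 1% nonessential amino acids, 1 mM pyruvate and antibiotics at 37 °C in 5% CO2. Compound added from DMSO stock (DMSO 0.1% of volume; controls got DMSO only) and exposed 24 h. Viability read by trypan blue exclusion in triplicate samples, at least 10 fields counted. Survival given as % viable cells versus control.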
# HeLa [26] = assay: Induction of autophagy in human HeLa cells assessed as appearance of vacuoles in cytoplasm containing mitochondrion at 2 uM after 24 hrs by transmission electron microscopic analysis; format: functional, cell-based; how it was run: as §7
# HeLa [27] = assay: Disruption of mitochondrial membrane potential in human HeLa cells at 2 uM after 4 hrs by DiOC6/propidium iodide staining-based flow cytometric analysis; format: functional
# How it was run: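 After treatment, HeLa (1 × 10^6 cells/mL) stained with 4 nM DiOC6 for 40 min at 37 °C in the dark, counterstained with 5 µg/mL propidium iodide to exclude dead cells. Flow cytometry with logarithmic amplification, argon laser; mean green fluorescence channel recorded.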
# HeLa [28] = assay: Cytotoxicity against human HeLa cells assessed as decrease in cell survival at 2 uM after 24 hrs by trypan blue exclusion assay in presence of DFMO; format: functional, cell-based; how it was run: as §4
# HeLa [29] = assay: Cytotoxicity against human HeLa cells assessed as decrease in cell survival at 2 uM after 24 hrs by trypan blue exclusion assay in presence of Z-VADfmk; format: functional, cell-based; how it was run: as §5
# HeLa [30] = assay: Induction of autophagy in human HeLa cells transfected with Atg5 siRNA assessed as acidic vesicles accumulation at 2 uM after 24 hrs by acridine orange staining-based immunofluorescence microscopic analysis relative to cell transfected with control siRNA; format: functional; how it was run: as §6
# HeLa [31] = assay: Induction of autophagy in human HeLa cells assessed as conversion of LC3-1 protein to LC3-2 protein at 2 uM after 3 hrs by Western blot analysis; format: functional, cell-based; how it was run: as §10
# Thymocyte = assay: Cytotoxicity against rat thymocytes assessed as cell survival after 24 hrs by trypan blue exclusion assay; format: cell-based; how it was run: as §2
# LoVo [32] = assay: Cytotoxicity against human LoVo cells assessed as cell survival after 24 hrs by trypan blue exclusion assay; format: functional, cell-based; how it was run: as §2
# HeLa [33] = assay: Induction of autophagy in human HeLa cells assessed as appearance of acidic vesicular organelles at 2 uM after 3 hrs by acridine orange staining-based immunofluorescence microscopic analysis in presence of N-acetylcysteine; format: functional, cell-based; how it was run: as §8
# [34] = Cytotoxicity against human SH-SY5Y cells assessed as cell survival after 24 hrs by trypan blue exclusion assay; format: functional, cell-based; how it was run: as §2
# HT-29 [35] = assay: Cytotoxicity against human HT-29 cells assessed as cell survival after 24 hrs by trypan blue exclusion assay; format: functional, cell-based; settings: HT-29, 24 h; how it was run: as §2
# [36] = Cytotoxicity against human SH-SY5Y cells assessed as cell survival after 48 hrs by trypan blue exclusion assay; format: functional, cell-based; how it was run: as §1
# HL-60 [37] = assay: Cytotoxicity against human HL60 cells assessed as cell survival after 24 hrs by trypan blue exclusion assay; format: functional, cell-based; settings: HL-60, 24 h; how it was run: as §2
# HeLa [38] = assay: Induction of autophagy in human HeLa cells assessed as conversion of LC3-1 protein to LC3-2 protein at 25 uM after 24 hrs by Western blot analysis; format: functional, cell-based
# How it was run: (§12)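 HeLa incubated 24 h with DENSPM (25 µM) or spermidine (8 mM); LC3-I/LC3-II processing by Western blot of 50 µg protein with monoclonal anti-LC3 antibody.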
# HeLa [39] = assay: Cytotoxicity against human HeLa cells assessed as decrease in cell survival at 25 uM after 24 hrs by trypan blue exclusion assay relative to control; format: functional; settings: read-out: Survival; how it was run: as §11
# HeLa [40] = assay: Induction of apoptosis in human HeLa cells assessed as increase in caspase 3/7 activity at 25 uM after 24 hrs by DEVD-based fluorometric analysis; format: functional, cell-based; how it was run: as §9
# HeLa [41] = assay: Induction of autophagy in human HeLa cells assessed as conversion of LC3-1 protein to LC3-2 protein at 8 mM after 24 hrs by Western blot analysis; format: functional, cell-based; how it was run: as §12
compound,measurement,setting,value
c1ccc(C(CNCCCCCCNCCCCCCCCCCCCNCCCCCCNCC(c2ccccc2)c2ccccc2)c2ccccc2)cc1,IC50,HeLa [1],600 nM
same,IC50,U2OS [2],1100 nM
same,IC50,U2OS [3],400 nM
same,IC50,SAOS-2 [4],900 nM
same,Activity,HeLa [5],inactive
same,Activity,HeLa [6],inactive
same,Activity,HeLa [7],Active
same,Activity,HeLa [8],Active
same,Activity,HeLa [9],Active
same,Activity,HeLa [10],Active
same,IC50,HL-60 [11],700 nM
same,Activity,HeLa [12],inactive
same,Activity,HeLa [13],inactive
same,Activity,HeLa [14],inactive
same,Activity,HeLa [15],Active
same,IC50,LoVo [16],800 nM
same,IC50,[17],4300 nM
same,Activity,HeLa [18],inactive
same,IC50,HT-29 [19],1100 nM
same,IC50,SAOS-2 [20],300 nM
same,Activity,HeLa [21],Active
same,Activity,HeLa [22],Active
same,IC50,HeLa [23],1600 nM
same,Activity,HeLa [24],inactive
same,viability at 2 µM,HeLa [25],50%
same,Activity,HeLa [26],Active
same,Activity,HeLa [27],>50%
same,Activity,HeLa [28],Active
same,Activity,HeLa [29],Active
same,Activity,HeLa [30],inactive
same,Activity,HeLa [31],Active
same,IC50,Thymocyte,6800 nM
same,IC50,LoVo [32],2000 nM
same,Activity,HeLa [33],inactive
same,IC50,[34],2800 nM
same,IC50,HT-29 [35],2400 nM
same,IC50,[36],900 nM
same,IC50,HL-60 [37],1900 nM
CCNCCCNCCCNCCCNCC [BIS(ETHYL)NORSPERMINE],Activity,HeLa [38],inactive
same,viability at 25 µM,HeLa [39],50%
same,Activity,HeLa [40],Active
NCCCCNCCCN,Activity,HeLa [41],Active
